Usually IC50 stands for the midpoint of a concentration-inhibition curve.

Each structure is given as a SMILES string.

The target of test [1] is T1, Aminopeptidase N (Rattus norvegicus) (UniProt P15684).
T1 sequence (whole entry): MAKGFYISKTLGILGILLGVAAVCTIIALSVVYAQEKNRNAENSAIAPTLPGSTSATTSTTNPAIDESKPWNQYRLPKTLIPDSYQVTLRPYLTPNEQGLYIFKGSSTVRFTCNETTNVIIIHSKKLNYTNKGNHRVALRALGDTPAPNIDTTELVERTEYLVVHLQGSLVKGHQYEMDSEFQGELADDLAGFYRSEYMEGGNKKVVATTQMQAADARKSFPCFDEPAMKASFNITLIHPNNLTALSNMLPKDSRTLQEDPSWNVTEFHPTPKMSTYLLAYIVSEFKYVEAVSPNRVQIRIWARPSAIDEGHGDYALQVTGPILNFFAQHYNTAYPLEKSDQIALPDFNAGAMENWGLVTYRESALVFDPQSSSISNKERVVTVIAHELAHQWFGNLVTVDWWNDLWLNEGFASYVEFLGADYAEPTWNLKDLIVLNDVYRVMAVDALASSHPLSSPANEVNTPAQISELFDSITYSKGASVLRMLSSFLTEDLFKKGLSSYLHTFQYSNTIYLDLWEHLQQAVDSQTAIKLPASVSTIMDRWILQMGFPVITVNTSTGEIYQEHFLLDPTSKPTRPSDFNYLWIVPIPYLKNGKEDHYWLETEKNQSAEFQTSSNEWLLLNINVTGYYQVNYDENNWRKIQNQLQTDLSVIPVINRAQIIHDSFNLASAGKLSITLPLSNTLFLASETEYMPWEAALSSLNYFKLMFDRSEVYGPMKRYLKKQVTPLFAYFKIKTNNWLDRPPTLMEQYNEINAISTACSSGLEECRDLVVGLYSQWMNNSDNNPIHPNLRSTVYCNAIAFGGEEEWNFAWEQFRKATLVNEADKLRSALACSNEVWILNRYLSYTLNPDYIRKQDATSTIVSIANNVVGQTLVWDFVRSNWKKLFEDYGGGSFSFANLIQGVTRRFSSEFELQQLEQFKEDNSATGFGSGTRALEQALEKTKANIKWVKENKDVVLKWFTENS
Description: Inhibition of rat aminopeptidase N assessed as ACC fluorophore released after 30 mins using Alanine ACC as substrate. In outline:
(§1)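 Enzyme (0.45 nM) preincubated 30 min at 37 C with phosphinate inhibitor (eight concentrations) in 100 mM Tris-HCl pH 7.5 (buffer made at 20 C), final DMSO 1%. Ala-ACC added at 50 uM final. ACC release read continuously in kinetic mode, ex 355/em 460 nm. IC50 values are means of two experiments.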

Test [2] concerns the target T2, Aminopeptidase N (Sus scrofa) (UniProt P15145).
T2 sequence (whole entry): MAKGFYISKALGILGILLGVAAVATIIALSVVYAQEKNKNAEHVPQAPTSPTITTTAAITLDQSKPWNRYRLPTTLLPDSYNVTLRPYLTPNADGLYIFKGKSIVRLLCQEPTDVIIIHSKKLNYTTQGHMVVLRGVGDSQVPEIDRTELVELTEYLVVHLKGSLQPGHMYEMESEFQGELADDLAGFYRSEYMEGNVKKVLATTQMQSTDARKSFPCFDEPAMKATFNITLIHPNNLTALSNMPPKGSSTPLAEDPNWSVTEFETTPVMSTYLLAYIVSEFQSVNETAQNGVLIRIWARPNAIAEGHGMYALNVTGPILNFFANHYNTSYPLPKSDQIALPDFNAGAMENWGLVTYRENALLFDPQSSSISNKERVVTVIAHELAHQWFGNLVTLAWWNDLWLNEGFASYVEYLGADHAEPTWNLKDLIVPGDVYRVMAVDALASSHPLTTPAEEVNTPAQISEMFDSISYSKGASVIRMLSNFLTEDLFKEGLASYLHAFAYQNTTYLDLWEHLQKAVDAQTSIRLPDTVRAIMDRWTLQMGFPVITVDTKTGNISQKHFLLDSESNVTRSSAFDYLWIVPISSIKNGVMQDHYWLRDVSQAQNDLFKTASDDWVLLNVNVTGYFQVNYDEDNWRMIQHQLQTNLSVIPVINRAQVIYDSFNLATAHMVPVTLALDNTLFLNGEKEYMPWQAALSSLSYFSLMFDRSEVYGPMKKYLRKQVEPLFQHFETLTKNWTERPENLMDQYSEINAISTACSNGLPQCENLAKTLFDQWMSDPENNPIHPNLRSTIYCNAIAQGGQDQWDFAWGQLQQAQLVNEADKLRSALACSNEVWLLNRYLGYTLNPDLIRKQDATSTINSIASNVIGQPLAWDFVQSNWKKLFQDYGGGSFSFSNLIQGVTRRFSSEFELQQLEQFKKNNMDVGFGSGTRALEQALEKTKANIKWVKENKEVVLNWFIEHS
Description: Inhibition of pig aminopeptidase N assessed as ACC fluorophore released after 30 mins using Alanine ACC as substrate. Put shortly: as §1

Test [3] can be described thus: Selectivity ratio of IC50 for rat aminopeptidase N to the IC50 for human aminopeptidase N.
A short description of test [4]: Selectivity ratio of IC50 for pig aminopeptidase N to the IC50 for human aminopeptidase N.

Regarding `CCC(N)P(=O)(O)C(O)CCc1ccccc1` (centres undefined), the figures for the IC50 in test [1] and in test [2] were 2400 nM and 1300 nM, respectively.
For `CCCC(N)P(=O)(O)C(=S)NCCc1ccccc1` (centres undefined), the figures for the IC50 in test [1] and in test [2] were 2550 nM and 1350 nM, respectively.
On to `CCCCC(N)P(=O)(O)C(O)CCc1ccccc1` (centres undefined), for which the IC50 in test [1] worked out at 520 nM; in test [2], 210 nM.
Regarding `CCOC(=O)c1ccc(CNC(=S)P(=O)(O)C(C)N)cc1` (centres undefined), the IC50 in test [1] and in test [2] was more than 20000 nM each time.
As to `CCCCC(N)P(=O)(O)C(=S)NCC(=O)OCc1ccccc1` (centres undefined), the IC50 in test [1] and in test [2] was more than 20000 nM throughout.
Turning to `NC(c1ccccc1)P(=O)(O)C(O)CCc1ccccc1` (centres undefined), the IC50 came to 2200 nM in test [1] and 240 nM in test [2].
With `CCCCC(N)P(=O)(O)C(O)C(C)c1ccccc1` (centres undefined), the IC50 in test [1] was found to be 460 nM; in test [2] it was 220 nM.
Regarding `CCCC(N)P(=O)(O)C(=S)NCc1ccc(OC)cc1` (centres undefined), the IC50 in test [1] was 2450 nM; in test [2], 2150 nM.
`CC(C)CC(N)P(=O)(O)C(O)CCc1ccccc1` (centres undefined): the IC50 in test [1] was determined as 920 nM; in test [2], 1000 nM.
For `CCOC(=O)c1ccc(CNC(=S)P(=O)(O)C(N)CCc2ccccc2)cc1` (centres undefined), the IC50 in test [1] and in test [2] was more than 20000 nM throughout.
In the case of `CC(C)CC(N)P(=O)(O)C(=S)NCc1ccccc1` (centres undefined), the results for the IC50 in test [1] and in test [2] were 5100 nM and 2800 nM, respectively.
Take `NC(Cc1ccccc1)P(=O)(O)C(O)CCc1ccccc1` (centres undefined): the results for the IC50 in test [1] and in test [2] were 1600 nM and 660 nM, respectively.
Consider `CCCC(N)P(=O)(O)C(=S)NCc1ccccc1C(=O)OC` (centres undefined), for which the IC50 in test [1] and in test [2] was more than 20000 nM in each case.
Take `CCCC(N)P(=O)(O)C(=S)NCCCSC` (centres undefined): the IC50 in test [1] is 1450 nM; in test [2], 1950 nM.
Take `NC(CCc1ccccc1)P(=O)(O)C(O)CCc1ccccc1` (centres undefined): the IC50 was found to be 400 nM in test [1] and 220 nM in test [2].
For the compound `COc1ccc(CNC(=S)P(=O)(O)C(N)CCc2ccccc2)cc1` (centres undefined), the IC50 in test [1] and in test [2] was 2650 nM each time. For the same compound, the Ratio IC50 in test [3] and in test [4] was 4 throughout.
As for `CCCC(N)P(=O)(O)C(=S)NCc1ccccc1` (centres undefined), the IC50 in test [1] is 2100 nM; in test [2] it was 1600 nM.
Take `CCCCC(N)P(=O)(O)C(=S)NCCc1ccccc1` (centres undefined): the IC50 in test [1] stood at 620 nM; in test [2], 250 nM.
For the compound `CNC(=S)P(=O)(O)C(N)C(C)C` (centres undefined), the IC50 in test [1] worked out at 21400 nM; in test [2], 10200 nM.
On to `CCCNC(=S)P(=O)(O)C(N)CCc1ccccc1` (centres undefined), for which the IC50 was 1350 nM in test [1] and 1450 nM in test [2].
`CC(C)CC(O)P(=O)(O)C(N)c1ccccc1` (centres undefined): the IC50 in test [1] was found to be 4700 nM; in test [2], 12000 nM.
`CCCCC(N)P(=O)(O)C(=S)NCc1ccc(OC)cc1` (centres undefined): the IC50 in test [1] is 1050 nM; in test [2], 460 nM.
The matching figures for `CCCC(N)P(=O)(O)C(=S)NCc1ccc(C(=O)OCC)cc1` (centres undefined): more than 20000 nM and more than 20000 nM.
Turning to `CC(N)P(=O)(O)C(=S)NCCc1ccccc1` (centres undefined), the values for the IC50 in test [1] and in test [2] were 8700 nM and 5200 nM, respectively.
As for `CC(N)P(=O)(O)C(=S)NCc1ccccc1` (centres undefined), the IC50 was 1450 nM in test [1] and 1900 nM in test [2].
For `NC(c1ccccc1)P(=O)(O)C(O)c1ccccc1` (centres undefined), the IC50 in test [1] was found to be 460 nM; in test [2], 550 nM.
The matching figures for `CCCCCCNC(=S)P(=O)(O)C(N)CC(C)C` (centres undefined): 1700 nM and 1400 nM.
Take `CC(C)CNC(=S)P(=O)(O)C(N)C(C)C` (centres undefined): the IC50 in test [1] stood at 8950 nM; in test [2], 4800 nM.
Regarding `CC(O)P(=O)(O)C(N)c1ccccc1` (centres undefined), the IC50 turned out to be 15200 nM in test [1] and 48000 nM in test [2].
The matching figures for `CCC(N)P(=O)(O)C(=S)NCCCSC` (centres undefined): 2500 nM and 1650 nM.
As for `CCCC(N)P(=O)(O)C(O)Cc1ccccc1` (centres undefined), the IC50 in test [1] turned out to be 1200 nM; in test [2], 950 nM.
On to `CSCCCNC(=S)P(=O)(O)C(C)N` (centres undefined), for which the results for the IC50 in test [1] and in test [2] were 3450 nM and 2450 nM, respectively.
Consider `NC(CCc1ccccc1)P(=O)(O)C(=S)NCc1ccccc1` (centres undefined), for which the IC50 stood at 2500 nM in test [1] and 2300 nM in test [2].
On to `CNC(=S)P(=O)(O)C(N)CC(C)C` (centres undefined), for which the IC50 in test [1] was 10800 nM; in test [2], more than 20000 nM.
Consider `CC(C)C(N)P(=O)(O)C(O)CCc1ccccc1` (centres undefined), for which the IC50 in test [1] came to 1100 nM; in test [2], 500 nM.
`CCCCC(N)P(=O)(O)C(=S)NCc1ccccc1` (centres undefined): the IC50 in test [1] was 1100 nM; in test [2], 620 nM.
In the case of `CCCC(N)P(=O)(O)C(=S)NCc1ccc(C(=O)O)cc1` (centres undefined), the IC50 in test [1] and in test [2] was more than 20000 nM each time.
Take `CCCCCCNC(=S)P(=O)(O)C(N)C(C)C` (centres undefined): the values for the IC50 in test [1] and in test [2] were 5050 nM and 1700 nM, respectively.
For `CSCCCNC(=S)P(=O)(O)C(N)CCc1ccccc1` (centres undefined), the IC50 turned out to be 1650 nM in test [1] and 1550 nM in test [2].
On the same counts, the results for `CCCCC(N)P(=O)(O)C(=S)NCc1ccccc1C(=O)OC` (centres undefined) are more than 20000 nM and more than 20000 nM.
For `CCCCC(N)P(=O)(O)C(=S)NCCCSC` (centres undefined), the results for the IC50 in test [1] and in test [2] were 610 nM and 360 nM, respectively.
With `CC(C)c1ccc(C(O)P(=O)(O)C(C)N)cc1` (centres undefined), the IC50 turned out to be 3500 nM in test [1] and 1200 nM in test [2].
With `CCCCC(N)P(=O)(O)C(O)c1ccc(O)cc1` (centres undefined), the IC50 in test [1] was 6200 nM; in test [2] it was 5800 nM.
As for `COc1ccc(CNC(=S)P(=O)(O)C(C)N)cc1` (centres undefined), the IC50 in test [1] and in test [2] was more than 20000 nM in each case.
For `CC(C)CC(N)P(=O)(O)C(=S)NCCc1ccccc1` (centres undefined), the IC50 was 5400 nM in test [1] and 4200 nM in test [2].
Regarding `COC(=O)c1ccccc1CNC(=S)P(=O)(O)C(N)CC(C)C` (centres undefined), the IC50 in test [1] and in test [2] was more than 20000 nM in each case.

These data come from ChEMBL document CHEMBL1156183, “Identification of very potent inhibitor of human aminopeptidase N (CD13)” (Bioorg Med Chem Lett, 2010).
